Experimental data reported in ChEMBL document CHEMBL1153954, “Promiscuous aggregate-based inhibitors promote enzyme unfolding” (J Med Chem, 2009).
Activity calls are given as the source filed them. The rule behind the calls is not given here.

Columns and labels:
AmpC (Escherichia coli) [1] = biological target: AmpC (Escherichia coli) (UniProt Q83TT7); assay: Aggregation based inhibition of Escherichia coli AmpC assessed as increase in deuteration of AmpC peptide fragment spanning 243-250 amino acid sequence after 8 hrs by hydrogen-deuterium exchange mass spectrometry relative to control
AmpC (Escherichia coli), sequence (Q83TT7 as listed by the source): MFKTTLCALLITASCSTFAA
Summary of the method: (§1)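 AmpC β-lactamase diluted from a 215 μM stock (50 mM KPi, pH 7.0) into deuterated 50 mM MOPS in D2O, pH 7.0. Final enzyme was 0.16 μM with 100 μM aggregator (0.5% DMSO) or 16 μM without. Aggregate samples were centrifuged 16000g for 5 min and the pellet kept. Triton X-100 was added to release enzyme. Samples were quenched with ice-cold 0.1% TFA pH 2.5, digested on immobilized pepsin 5 min on ice, then analysed by chilled fast-gradient LC-MS. Deuterium uptake is centroid mass shift versus the undeuterated control, not corrected for back exchange. Ratio is inhibited over uninhibited, from three replicates.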

AmpC (Escherichia coli) [2] = biological target: AmpC (Escherichia coli) (UniProt Q83TT7); assay: (§2) Aggregation based inhibition of Escherichia coli AmpC assessed as increase in deuteration of AmpC peptide fragment spanning 105-128 amino acid sequence after 8 hrs by hydrogen-deuterium exchange mass spectrometry relative to control; summary of the method: as §1
AmpC (Escherichia coli) [3] = biological target: AmpC (Escherichia coli) (UniProt Q83TT7); assay: Aggregation based inhibition of Escherichia coli AmpC assessed as increase in deuteration of AmpC peptide fragment spanning 109-128 amino acid sequence after 8 hrs by hydrogen-deuterium exchange mass spectrometry relative to control; summary of the method: as §1
AmpC (Escherichia coli) [4] = biological target: AmpC (Escherichia coli) (UniProt Q83TT7); assay: Aggregation based inhibition of Escherichia coli AmpC assessed as increase in deuteration of AmpC peptide fragment spanning 323-332 amino acid sequence after 10 mins by hydrogen-deuterium exchange mass spectrometry relative to control; summary of the method: as §1
AmpC (Escherichia coli) [5] = biological target: AmpC (Escherichia coli) (UniProt Q83TT7); assay: Inhibition of Escherichia coli AmpC assessed as induction of protein unfolding measured by trypsin mediated degradation of compound-AmpC enzyme complex at 100 uM after 4 hrs by gel electrophoresis
Summary of the method: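 AmpC (0.5 μM) was preincubated 5 min with or without 100 μM aggregator in 50 mM KPi, pH 7.0, 1% DMSO final. Trypsin (0.01 or 0.025 mg/mL) was then added, and digestion ran at room temperature for 0, 15, 30 min, 1 h or 4 h. Samples were boiled in DTT-containing loading buffer and the AmpC band was followed by SDS-PAGE.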

AmpC (Escherichia coli) [6] = biological target: AmpC (Escherichia coli) (UniProt Q83TT7); assay: Aggregation based inhibition of Escherichia coli AmpC assessed as increase in deuteration of AmpC peptide fragment spanning 8-18 amino acid sequence after 8 hrs by hydrogen-deuterium exchange mass spectrometry relative to control; summary of the method: as §1
AmpC (Escherichia coli) [7] = biological target: AmpC (Escherichia coli) (UniProt Q83TT7); assay: Aggregation based inhibition of Escherichia coli AmpC assessed as increase in deuteration of AmpC peptide fragment spanning 42-56 amino acid sequence after 8 hrs by hydrogen-deuterium exchange mass spectrometry relative to control; summary of the method: as §1
AmpC (Escherichia coli) [8] = biological target: AmpC (Escherichia coli) (UniProt Q83TT7); assay: as §2, with “solvent accessibility” for “increase in deuteration”, “by measuring ratio of side chain surface area to random coil values per amino acid reside” for “after 8 hrs”; parameters: scale not given: the % may be the effect or the level left
Summary of the method: (§3)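 Side-chain solvent accessibility per peptide was calculated from the structure with a 1.4 Å probe radius and default atomic radii and solvation parameters. Each value is the average over residues of the side-chain surface area relative to its random-coil value. Above 50% is exposed; below 20% is buried.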

AmpC (Escherichia coli) [9] = biological target: AmpC (Escherichia coli) (UniProt Q83TT7); assay: (§4) Aggregation based inhibition of Escherichia coli AmpC assessed as increase in deuteration of AmpC peptide fragment spanning 271-289 amino acid sequence after 8 hrs by hydrogen-deuterium exchange mass spectrometry relative to control; summary of the method: as §1
AmpC (Escherichia coli) [10] = biological target: AmpC (Escherichia coli) (UniProt Q83TT7); assay: as §4, with “solvent accessibility” for “increase in deuteration”, “by measuring ratio of side chain surface area to random coil values per amino acid reside” for “after 8 hrs”; parameters: scale not given: the % may be the effect or the level left; summary of the method: as §3
AmpC (Escherichia coli) [11] = biological target: AmpC (Escherichia coli) (UniProt Q83TT7); assay: Aggregation based inhibition of Escherichia coli AmpC assessed as increase in deuteration of AmpC peptide fragment spanning 132-146 amino acid sequence after 8 hrs by hydrogen-deuterium exchange mass spectrometry relative to control; summary of the method: as §1
AmpC (Escherichia coli) [12] = biological target: AmpC (Escherichia coli) (UniProt Q83TT7); assay: Aggregation based inhibition of Escherichia coli AmpC assessed as increase in deuteration of AmpC peptide fragment spanning 323-332 amino acid sequence after 1 hr by hydrogen-deuterium exchange mass spectrometry relative to control; summary of the method: as §1
AmpC (Escherichia coli) [13] = biological target: AmpC (Escherichia coli) (UniProt Q83TT7); assay: (§5) Aggregation based inhibition of Escherichia coli AmpC assessed as solvent accessibility of AmpC peptide fragment spanning 336-350 amino acid sequence by measuring ratio of side chain surface area to random coil values per amino acid reside by hydrogen-deuterium exchange mass spectrometry relative to control; parameters: scale not given: the % may be the effect or the level left; summary of the method: as §3
AmpC (Escherichia coli) [14] = biological target: AmpC (Escherichia coli) (UniProt Q83TT7); assay: Aggregation based inhibition of Escherichia coli AmpC assessed as increase in deuteration of AmpC peptide fragment spanning 109-128 amino acid sequence after 10 mins by hydrogen-deuterium exchange mass spectrometry relative to control; summary of the method: as §1
AmpC (Escherichia coli) [15] = biological target: AmpC (Escherichia coli) (UniProt Q83TT7); assay: as §5, with “291-322” for “336-350”; parameters: scale not given: the % may be the effect or the level left; summary of the method: as §3
AmpC (Escherichia coli) [16] = biological target: AmpC (Escherichia coli) (UniProt Q83TT7); assay: Aggregation based inhibition of Escherichia coli AmpC assessed as increase in deuteration of AmpC peptide fragment spanning 8-18 amino acid sequence after 10 mins by hydrogen-deuterium exchange mass spectrometry relative to control; summary of the method: as §1
AmpC (Escherichia coli) [17] = biological target: AmpC (Escherichia coli) (UniProt Q83TT7); assay: as §5, with “109-128” for “336-350”; parameters: scale not given: the % may be the effect or the level left; summary of the method: as §3
AmpC (Escherichia coli) [18] = biological target: AmpC (Escherichia coli) (UniProt Q83TT7); assay: Aggregation based inhibition of Escherichia coli AmpC assessed as increase in deuteration of AmpC peptide fragment spanning 336-350 amino acid sequence after 1 hr by hydrogen-deuterium exchange mass spectrometry relative to control; summary of the method: as §1
AmpC (Escherichia coli) [19] = biological target: AmpC (Escherichia coli) (UniProt Q83TT7); assay: as §5, with “42-56” for “336-350”; parameters: scale not given: the % may be the effect or the level left; summary of the method: as §3
AmpC (Escherichia coli) [20] = biological target: AmpC (Escherichia coli) (UniProt Q83TT7); assay: Aggregation based inhibition of Escherichia coli AmpC assessed as increase in deuteration of AmpC peptide fragment spanning 291-322 amino acid sequence after 8 hrs by hydrogen-deuterium exchange mass spectrometry relative to control; summary of the method: as §1

CC(=O)c1c(O)c(C)c(O)c(Cc2c(O)c3c(c(C(=O)/C=C/c4ccccc4)c2O)OC(C)(C)C=C3)c1O
fold change (FC) (AmpC (Escherichia coli) [1]): 1.7 | fold change (FC) (AmpC (Escherichia coli) [2]): 1.8 | fold change (FC) (AmpC (Escherichia coli) [3]): 1.6 | fold change (FC) (AmpC (Escherichia coli) [4]): 1.3 | Activity (AmpC (Escherichia coli) [5]): Active | fold change (FC) (AmpC (Escherichia coli) [6]): 2.5 | fold change (FC) (AmpC (Escherichia coli) [7]): 1.8 | Activity (AmpC (Escherichia coli) [8]): 31.3% | fold change (FC) (AmpC (Escherichia coli) [9]): 1.4 | Activity (AmpC (Escherichia coli) [10]): 40.7% | fold change (FC) (AmpC (Escherichia coli) [11]): 3.4 | fold change (FC) (AmpC (Escherichia coli) [12]): 3 | Activity (AmpC (Escherichia coli) [13]): 21.6% | fold change (FC) (AmpC (Escherichia coli) [14]): 1.5 | Activity (AmpC (Escherichia coli) [15]): 22.3% | fold change (FC) (AmpC (Escherichia coli) [16]): 1.3 | Activity (AmpC (Escherichia coli) [17]): 36.9% | fold change (FC) (AmpC (Escherichia coli) [18]): 3.7 | Activity (AmpC (Escherichia coli) [19]): 44.7% | fold change (FC) (AmpC (Escherichia coli) [20]): 1.8
